Test results: ChEMBL document CHEMBL1250442, “Inhibiting gene expression at transcription start sites in chromosomal DNA with antigene RNAs” (Nat Chem Biol, 2005)
The source made the active and inactive calls. No cut-off for these calls is given here.

Legend:
T47D [1] = test: Inhibition of PR-A gene expression in human T47D cells at 25 nM by syber green assay in presence of 10 nM estradiol; type: functional, cell-based
T47D [2] = test: Effect of DNA methylation at (-126) CpG site near androgen receptor transcription start site (-9) in human T47D cells by sodium bisulfite sequencing analysis; type: functional, cell-based
Summary of the method: (§1)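 T47D cells (RPMI-1640, 10% FBS, NEAA, insulin; 37 °C, 5% CO2) transfected with agRNA duplexes via Oligofectamine, medium changed at 24 h. Genomic DNA bisulphite-treated, regions around AR and hPR-B start sites PCR-amplified (HotStarTaq, 100 ng treated DNA), gel-purified, TOPO TA cloned; 5–15 colonies per plate miniprepped and sequenced.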

T47D [3] = test: Effect of DNA methylation at (-178) CpG site near androgen receptor transcription start site (-9) in human T47D cells by sodium bisulfite sequencing analysis; type: functional, cell-based; summary of the method: as §1
T47D [4] = test: Effect of DNA methylation at (+43) CpG site near androgen receptor transcription start site (-9) in human T47D cells by sodium bisulfite sequencing analysis; type: functional, cell-based; summary of the method: as §1
T47D [5] = test: Inhibition of androgen receptor expression in human T47D cells after 12 days at 100 nM by syber green assay; type: functional, cell-based
Summary of the method: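 AR expression in T47D cells, grown in RPMI-1640 with 10% FBS, NEAA and insulin. Plated antibiotic-free two days before Oligofectamine transfection with 100 nM duplex RNA; medium replaced after 24 h. TRIzol total RNA. SYBR Green real-time PCR: 50 °C 2 min, 95 °C 10 min, 40 cycles of 95 °C 15 s and 60 °C 1 min.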

T47D [6] = test: Effect of DNA methylation at (-57) CpG site near androgen receptor transcription start site (-9) in human T47D cells by sodium bisulfite sequencing analysis; type: functional, cell-based; summary of the method: as §1
T47D [7] = test: Inhibition of PR-B gene expression in human T47D cells at 25 nM by syber green assay in presence of 10 nM estradiol; type: functional, cell-based
T47D [8] = test: Inhibition of PR-A mRNA gene expression in human T47D cells at 100 nM by syber green assay; type: functional
Summary of the method: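 T47D cells plated at 80,000/well without antibiotics two days before Oligofectamine transfection with agRNA duplex (25 or 100 nM final); medium changed at 24 h, harvest day 5 unless stated otherwise. TRIzol total RNA; PR mRNA by real-time PCR with SYBR Green: 50 °C 2 min, 95 °C 10 min, 40 cycles 95 °C 15 s/60 °C 1 min.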

T47D [9] = test: Effect of DNA methylation at (-36) CpG site near androgen receptor transcription start site (-9) in human T47D cells by sodium bisulfite sequencing analysis; type: functional, cell-based; summary of the method: as §1
T47D [10] = test: Effect of DNA methylation at (+1) CpG site near androgen receptor transcription start site (-9) in human T47D cells by sodium bisulfite sequencing analysis; type: functional, cell-based
Summary of the method: (§2)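 T47D cells grown in RPMI-1640 with 10% FBS, 0.5% NEAA, insulin and P/S at 37 °C, 5% CO2. They were plated at 80,000 cells/well 2 days before lipid transfection with 25 nM or 100 nM duplex, with medium changed at 24 h. Cells were harvested 5 days post-transfection. 100 ng bisulfite-treated DNA was PCR-amplified, and products were TA-cloned. 5–15 colonies per plate were sequenced.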

T47D [11] = test: Effect of DNA methylation at (-172) CpG site near androgen receptor transcription start site (-9) in human T47D cells by sodium bisulfite sequencing analysis; type: functional, cell-based; summary of the method: as §1
T47D [12] = test: Effect of DNA methylation at (-52) CpG site near androgen receptor transcription start site (-9) in human T47D cells by sodium bisulfite sequencing analysis; type: functional, cell-based; summary of the method: as §1
T47D [13] = test: Effect of DNA methylation at (+11) CpG site near androgen receptor transcription start site (-9) in human T47D cells by sodium bisulfite sequencing analysis; type: functional, cell-based; summary of the method: as §2
T47D [14] = test: Effect of DNA methylation at (-167) CpG site near androgen receptor transcription start site (-9) in human T47D cells by sodium bisulfite sequencing analysis; type: functional, cell-based; summary of the method: as §1
T47D [15] = test: Effect of DNA methylation at (-31) CpG site near androgen receptor transcription start site (-9) in human T47D cells by sodium bisulfite sequencing analysis; type: functional, cell-based; summary of the method: as §1
T47D [16] = test: Effect of DNA methylation at (-124) CpG site near androgen receptor transcription start site (-9) in human T47D cells by sodium bisulfite sequencing analysis; type: functional, cell-based; summary of the method: as §1
T47D [17] = test: Inhibition of PR-B mRNA gene expression in human T47D cells at 100 nM by syber green assay; type: functional
Summary of the method: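 T47D cells in RPMI-1640 with 10% FBS, NEAA, insulin, 37 °C, 5% CO2. Plated two days before transfection without antibiotics. Oligofectamine-mediated duplex RNA transfection at 100 nM final, medium changed at 24 h, harvest five days post-transfection. Total RNA extracted with TRIzol. hPR mRNA quantified by SYBR Green qPCR: 50 °C 2 min, 95 °C 10 min, then 40 cycles of 95 °C 15 s / 60 °C 1 min.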

T47D [18] = test: Effect of DNA methylation at (+19) CpG site near androgen receptor transcription start site (-9) in human T47D cells by sodium bisulfite sequencing analysis; type: functional, cell-based; summary of the method: as §2
T47D [19] = test: Effect of DNA methylation at (-43) CpG site near androgen receptor transcription start site (-9) in human T47D cells by sodium bisulfite sequencing analysis; type: functional, cell-based; summary of the method: as §1
T47D [20] = test: Effect of DNA methylation at (-122) CpG site near androgen receptor transcription start site (-9) in human T47D cells by sodium bisulfite sequencing analysis; type: functional, cell-based; summary of the method: as §1
T47D [21] = test: Effect of DNA methylation at (-132) CpG site near androgen receptor transcription start site (-9) in human T47D cells by sodium bisulfite sequencing analysis; type: functional, cell-based; summary of the method: as §1
T47D [22] = test: Effect of DNA methylation at (+11) CpG site near androgen receptor transcription start site (-13) in human T47D cells by sodium bisulfite sequencing analysis; type: functional, cell-based; summary of the method: as §2
T47D [23] = test: Effect of DNA methylation at (-57) CpG site near androgen receptor transcription start site (-13) in human T47D cells by sodium bisulfite sequencing analysis; type: functional, cell-based; summary of the method: as §1
T47D [24] = test: Effect of DNA methylation at (-31) CpG site near androgen receptor transcription start site (-13) in human T47D cells by sodium bisulfite sequencing analysis; type: functional, cell-based; summary of the method: as §1
T47D [25] = test: Effect of DNA methylation at (+43) CpG site near androgen receptor transcription start site (-13) in human T47D cells by sodium bisulfite sequencing analysis; type: functional, cell-based; summary of the method: as §1
T47D [26] = test: Effect of DNA methylation at (-43) CpG site near androgen receptor transcription start site (-13) in human T47D cells by sodium bisulfite sequencing analysis; type: functional, cell-based; summary of the method: as §1
T47D [27] = test: Effect of DNA methylation at (-167) CpG site near androgen receptor transcription start site (-13) in human T47D cells by sodium bisulfite sequencing analysis; type: functional, cell-based; summary of the method: as §1
T47D [28] = test: Effect of DNA methylation at (+1) CpG site near androgen receptor transcription start site (-13) in human T47D cells by sodium bisulfite sequencing analysis; type: functional, cell-based; summary of the method: as §2
T47D [29] = test: Effect of DNA methylation at (-124) CpG site near androgen receptor transcription start site (-13) in human T47D cells by sodium bisulfite sequencing analysis; type: functional, cell-based; summary of the method: as §1
T47D [30] = test: Effect of DNA methylation at (-178) CpG site near androgen receptor transcription start site (-13) in human T47D cells by sodium bisulfite sequencing analysis; type: functional, cell-based; summary of the method: as §1
T47D [31] = test: Effect of DNA methylation at (-36) CpG site near androgen receptor transcription start site (-13) in human T47D cells by sodium bisulfite sequencing analysis; type: functional, cell-based; summary of the method: as §1
T47D [32] = test: Effect of DNA methylation at (-52) CpG site near androgen receptor transcription start site (-13) in human T47D cells by sodium bisulfite sequencing analysis; type: functional, cell-based; summary of the method: as §1
T47D [33] = test: Effect of DNA methylation at (+19) CpG site near androgen receptor transcription start site (-13) in human T47D cells by sodium bisulfite sequencing analysis; type: functional, cell-based; summary of the method: as §2
T47D [34] = test: Effect of DNA methylation at (-172) CpG site near androgen receptor transcription start site (-13) in human T47D cells by sodium bisulfite sequencing analysis; type: functional, cell-based; summary of the method: as §1
T47D [35] = test: Effect of DNA methylation at (-122) CpG site near androgen receptor transcription start site (-13) in human T47D cells by sodium bisulfite sequencing analysis; type: functional, cell-based; summary of the method: as §1
T47D [36] = test: Effect of DNA methylation at (-132) CpG site near androgen receptor transcription start site (-13) in human T47D cells by sodium bisulfite sequencing analysis; type: functional, cell-based; summary of the method: as §1
T47D [37] = test: Effect of DNA methylation at (-126) CpG site near androgen receptor transcription start site (-13) in human T47D cells by sodium bisulfite sequencing analysis; type: functional, cell-based; summary of the method: as §1

Structure (SMILES): Cc1cn(CC(=O)N(CCNC(=O)CN(CCNC(=O)CN(CCNC(=O)CN(CCNC(=O)CN(CCNC(=O)CN(CCNC(=O)CN(CCNC(=O)CN(CCNC(=O)CN(CCNC(=O)CN(CCNC(=O)CN(CCNC(=O)CN(CCNC(=O)CN(CCNC(=O)CN(CCNC(=O)CN(CCNC(=O)CN(CCNC(=O)CN(CCNC(=O)CN(CCNC(=O)CN(CCNC(=O)CN(CCNC(=O)CN)C(=O)Cn2ccc(N)nc2=O)C(=O)Cn2ccc(N)nc2=O)C(=O)Cn2cnc3c(N)ncnc32)C(=O)Cn2ccc(N)nc2=O)C(=O)Cn2ccc(N)nc2=O)C(=O)Cn2ccc(=O)[nH]c2=O)C(=O)Cn2ccc(N)nc2=O)C(=O)Cn2ccc(N)nc2=O)C(=O)Cn2ccc(N)nc2=O)C(=O)Cn2cnc3c(N)ncnc32)C(=O)Cn2cnc3c(=O)[nH]c(N)nc32)C(=O)Cn2ccc(N)nc2=O)C(=O)Cn2cnc3c(=O)[nH]c(N)nc32)C(=O)Cn2ccc(N)nc2=O)C(=O)Cn2ccc(N)nc2=O)C(=O)Cn2ccc(N)nc2=O)C(=O)Cn2ccc(N)nc2=O)C(=O)Cn2ccc(N)nc2=O)C(=O)Cn2ccc(=O)[nH]c2=O)CC(=O)NCCN(CC(=O)NCC(=O)O)C(=O)Cn2cc(C)c(=O)[nH]c2=O)c(=O)[nH]c1=O
- inhibition (T47D [1]): Active
- Activity (T47D [2]): inactive
- Activity (T47D [3]): inactive
- Activity (T47D [4]): inactive
- inhibition (T47D [5]): Active
- Activity (T47D [6]): inactive
- inhibition (T47D [7]): Active
- inhibition at 0.1 µM (T47D [8]): 82%
- Activity (T47D [9]): inactive
- Activity (T47D [10]): inactive
- Activity (T47D [11]): inactive
- Activity (T47D [12]): inactive
- Activity (T47D [13]): inactive
- Activity (T47D [14]): inactive
- Activity (T47D [15]): inactive
- Activity (T47D [16]): inactive
- inhibition at 0.1 µM (T47D [17]): 82%
- Activity (T47D [18]): inactive
- Activity (T47D [19]): inactive
- Activity (T47D [20]): inactive
- Activity (T47D [21]): inactive

Structure (SMILES): Cc1cn(CC(=O)N(CCNC(=O)CN(CCNC(=O)CN(CCNC(=O)CN(CCNC(=O)CN(CCNC(=O)CN(CCNC(=O)CN(CCNC(=O)CN(CCNC(=O)CN(CCNC(=O)CN(CCNC(=O)CN(CCNC(=O)CN(CCNC(=O)CN(CCNC(=O)CN(CCNC(=O)CN(CCNC(=O)CN(CCNC(=O)CN(CCNC(=O)CN(CCNC(=O)CN(CCNC(=O)CN(CCNC(=O)CN)C(=O)Cn2ccc(N)nc2=O)C(=O)Cn2ccc(=O)[nH]c2=O)C(=O)Cn2ccc(N)nc2=O)C(=O)Cn2ccc(=O)[nH]c2=O)C(=O)Cn2ccc(N)nc2=O)C(=O)Cn2ccc(N)nc2=O)C(=O)Cn2cnc3c(N)ncnc32)C(=O)Cn2ccc(N)nc2=O)C(=O)Cn2ccc(N)nc2=O)C(=O)Cn2ccc(=O)[nH]c2=O)C(=O)Cn2ccc(N)nc2=O)C(=O)Cn2ccc(N)nc2=O)C(=O)Cn2ccc(N)nc2=O)C(=O)Cn2cnc3c(N)ncnc32)C(=O)Cn2cnc3c(=O)[nH]c(N)nc32)C(=O)Cn2ccc(N)nc2=O)C(=O)Cn2cnc3c(=O)[nH]c(N)nc32)C(=O)Cn2ccc(N)nc2=O)C(=O)Cn2ccc(N)nc2=O)CC(=O)NCCN(CC(=O)NCC(=O)O)C(=O)Cn2cc(C)c(=O)[nH]c2=O)c(=O)[nH]c1=O
- Activity (T47D [22]): inactive
- Activity (T47D [23]): inactive
- inhibition (T47D [1]): Active
- Activity (T47D [24]): inactive
- Activity (T47D [25]): inactive
- Activity (T47D [26]): inactive
- Activity (T47D [27]): inactive
- Activity (T47D [28]): inactive
- Activity (T47D [29]): inactive
- Activity (T47D [30]): inactive
- Activity (T47D [31]): inactive
- Activity (T47D [32]): inactive
- Activity (T47D [33]): inactive
- inhibition (T47D [5]): Active
- Activity (T47D [34]): inactive
- Activity (T47D [35]): inactive
- inhibition (T47D [7]): Active
- inhibition at 0.1 µM (T47D [8]): 100%
- Activity (T47D [36]): inactive
- inhibition at 0.1 µM (T47D [17]): 100%
- Activity (T47D [37]): inactive
